ChEMBL document CHEMBL1131413, “Mutational evidence for a common kappa antagonist binding pocket in the wild-type kappa and mutant mu[K303E] opioid receptors” (J Med Chem, 1998)

Legend:
Mu-type opioid receptor = Mu-type opioid receptor (Rattus norvegicus, UniProt P33535); experiment: Effect on binding affinity of mutational exchange of Lys303 in the Opioid receptor mu 1 in transiently expressed […] cells activity expressed as binding affinity.; format: cell-based
[1] = target: Kappa-type opioid receptor (Rattus norvegicus, UniProt P34975); experiment: Effect on binding affinity of mutational exchange of Glu297 in the Opioid receptor kappa 1 in transiently expressed […] cells activity expressed as binding affinity.; format: cell-based
[2] = target: Kappa-type opioid receptor (Rattus norvegicus, UniProt P34975, E297K); experiment: Mutant factor of the compound against kappa[E297K] with Opioid receptor kappa 1 for binding affinity.
[3] = target: Opioid receptors; mu & kappa (Homo sapiens) (UniProt P41145+P35372); experiment: Ratio of Ke value to kappa receptor to that of mu receptor; format: protein assay
How it was run: (§1)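 Selectivity ratios were taken from Ke values measured in smooth muscle (100 nM antagonist, 15 min preincubation). Kappa Ke came from guinea-pig ileum with ethylketazocine, mu Ke from guinea-pig ileum with morphine, and delta Ke from mouse vas deferens with DADLE.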

[4] = target: Kappa-type opioid receptor (Cavia porcellus) (UniProt P41144); experiment: Opioid antagonist potencies against Opioid receptor kappa 1 from guinea pig ileum employing ethylketazocine (EKC) as agonist.; format: functional, tissue-based
How it was run: (§2)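 Electrically stimulated guinea-pig ileal longitudinal muscle. Antagonist at 100 nM was incubated 15 min before agonist (ethylketazocine for kappa, morphine for mu). Ke = [antagonist]/(IC50 ratio − 1), where the IC50 ratio is agonist IC50 with antagonist over agonist IC50 alone in the same preparation. Ke is the mean of at least three IC50 ratios.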

[5] = target: Delta-type opioid receptor (Mus musculus) (UniProt P32300); experiment: Opioid antagonist potencies against Opioid receptor delta 1 from mouse vas-deferens preparation employing [D-Ala2,D-Leu5]enkephalin (DADLE) as agonist.; format: functional
How it was run: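 Electrically stimulated mouse vas deferens. Antagonist at 100 nM was incubated 15 min before the agonist DADLE. Ke = [antagonist]/(IC50 ratio − 1), using agonist IC50 with versus without antagonist in the same preparation. Ke is from an average of at least three IC50 ratios.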

[6] = target: Mu-type opioid receptor (Cavia porcellus) (UniProt P97266); experiment: Opioid antagonist potencies against Opioid receptor mu 1 from guinea pig ileum employing morphine(M) as agonist.; format: functional, tissue-based; how it was run: as §2
[7] = target: Kappa-type opioid receptor (Rattus norvegicus) (UniProt P34975); experiment: Effect on binding affinity of mutational exchange of Glu297 in the Opioid receptor kappa 1 in transiently expressed […] cells activity expressed as binding ratio with nor-BNI.
[8] = target: Opioid receptors; delta & kappa (Homo sapiens) (UniProt P41145+P41143); experiment: Ratio of Ke value to kappa receptor to that of delta receptor; format: protein assay; how it was run: as §1
Opioid receptors; delta & kappa (Homo sapiens), sequence (P41143 whole entry, looked up): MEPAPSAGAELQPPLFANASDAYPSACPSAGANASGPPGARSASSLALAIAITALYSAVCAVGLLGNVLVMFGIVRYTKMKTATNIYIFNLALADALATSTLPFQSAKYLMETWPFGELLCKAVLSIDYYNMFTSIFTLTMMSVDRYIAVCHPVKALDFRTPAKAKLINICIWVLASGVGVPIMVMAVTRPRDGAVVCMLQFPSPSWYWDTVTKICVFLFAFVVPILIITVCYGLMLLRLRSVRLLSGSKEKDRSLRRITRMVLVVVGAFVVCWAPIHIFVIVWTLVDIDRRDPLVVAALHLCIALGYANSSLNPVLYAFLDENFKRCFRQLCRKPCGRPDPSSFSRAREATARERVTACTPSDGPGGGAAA
Opioid receptors; delta & kappa (Homo sapiens), sequence (P41145 whole entry, looked up): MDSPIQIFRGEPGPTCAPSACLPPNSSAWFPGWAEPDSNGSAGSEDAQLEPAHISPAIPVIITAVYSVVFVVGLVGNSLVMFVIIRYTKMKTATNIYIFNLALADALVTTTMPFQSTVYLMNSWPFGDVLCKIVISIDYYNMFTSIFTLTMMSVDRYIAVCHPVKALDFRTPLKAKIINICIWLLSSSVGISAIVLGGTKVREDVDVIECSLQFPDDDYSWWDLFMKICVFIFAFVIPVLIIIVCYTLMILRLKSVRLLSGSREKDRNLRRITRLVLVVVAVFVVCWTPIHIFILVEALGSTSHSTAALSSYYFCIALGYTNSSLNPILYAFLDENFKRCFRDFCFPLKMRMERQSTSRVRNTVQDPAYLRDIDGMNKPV

Kappa-type opioid receptor (Rattus norvegicus), sequence (P34975 whole entry): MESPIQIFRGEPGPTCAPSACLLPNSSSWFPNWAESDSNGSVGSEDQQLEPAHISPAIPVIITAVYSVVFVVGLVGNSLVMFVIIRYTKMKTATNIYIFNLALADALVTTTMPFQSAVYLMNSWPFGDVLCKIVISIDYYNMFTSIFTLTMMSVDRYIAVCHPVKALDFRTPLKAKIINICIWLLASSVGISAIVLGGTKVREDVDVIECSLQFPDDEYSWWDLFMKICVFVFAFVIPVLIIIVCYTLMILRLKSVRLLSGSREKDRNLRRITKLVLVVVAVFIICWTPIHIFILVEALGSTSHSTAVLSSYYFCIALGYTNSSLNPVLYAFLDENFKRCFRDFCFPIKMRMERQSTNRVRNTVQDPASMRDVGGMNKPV
Kappa-type opioid receptor (Rattus norvegicus, UniProt P34975), sequence (P34975 whole entry, looked up): as the sequence (P34975 whole entry) above
Kappa-type opioid receptor (Rattus norvegicus, UniProt P34975, E297K), sequence (P34975 whole entry E297K): as the sequence (P34975 whole entry) above, with E297K counted along it
Opioid receptors; mu & kappa (Homo sapiens), sequence (P35372 whole entry, looked up): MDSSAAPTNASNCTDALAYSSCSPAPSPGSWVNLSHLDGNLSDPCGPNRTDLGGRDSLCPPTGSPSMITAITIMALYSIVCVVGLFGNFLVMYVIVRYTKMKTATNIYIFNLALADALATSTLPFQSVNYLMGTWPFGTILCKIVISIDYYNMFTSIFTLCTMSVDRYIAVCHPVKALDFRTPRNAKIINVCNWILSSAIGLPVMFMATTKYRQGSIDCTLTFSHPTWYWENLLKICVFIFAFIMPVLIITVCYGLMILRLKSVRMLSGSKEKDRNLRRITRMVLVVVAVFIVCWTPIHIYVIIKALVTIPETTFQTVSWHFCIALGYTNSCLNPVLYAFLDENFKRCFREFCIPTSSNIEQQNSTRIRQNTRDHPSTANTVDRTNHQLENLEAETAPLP
Opioid receptors; mu & kappa (Homo sapiens), sequence (P41145 whole entry, looked up): as the sequence (P41145 whole entry, looked up) above
Mu-type opioid receptor, sequence (P33535 whole entry, looked up): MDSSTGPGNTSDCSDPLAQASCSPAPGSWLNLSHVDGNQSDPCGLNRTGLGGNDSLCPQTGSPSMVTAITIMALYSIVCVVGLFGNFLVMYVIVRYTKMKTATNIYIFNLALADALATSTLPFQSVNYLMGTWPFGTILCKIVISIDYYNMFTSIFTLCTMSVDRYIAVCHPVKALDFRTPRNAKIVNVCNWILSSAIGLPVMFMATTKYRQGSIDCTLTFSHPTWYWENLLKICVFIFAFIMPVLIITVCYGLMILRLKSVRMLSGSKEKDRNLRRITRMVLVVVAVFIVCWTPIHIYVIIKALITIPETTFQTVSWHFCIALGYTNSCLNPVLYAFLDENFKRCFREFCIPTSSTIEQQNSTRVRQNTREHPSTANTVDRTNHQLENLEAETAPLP
Mu-type opioid receptor (Cavia porcellus), sequence (P97266 whole entry): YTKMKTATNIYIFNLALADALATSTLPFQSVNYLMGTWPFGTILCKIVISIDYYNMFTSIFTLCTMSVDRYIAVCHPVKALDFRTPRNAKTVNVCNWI
Kappa-type opioid receptor (Cavia porcellus), sequence (P41144 whole entry): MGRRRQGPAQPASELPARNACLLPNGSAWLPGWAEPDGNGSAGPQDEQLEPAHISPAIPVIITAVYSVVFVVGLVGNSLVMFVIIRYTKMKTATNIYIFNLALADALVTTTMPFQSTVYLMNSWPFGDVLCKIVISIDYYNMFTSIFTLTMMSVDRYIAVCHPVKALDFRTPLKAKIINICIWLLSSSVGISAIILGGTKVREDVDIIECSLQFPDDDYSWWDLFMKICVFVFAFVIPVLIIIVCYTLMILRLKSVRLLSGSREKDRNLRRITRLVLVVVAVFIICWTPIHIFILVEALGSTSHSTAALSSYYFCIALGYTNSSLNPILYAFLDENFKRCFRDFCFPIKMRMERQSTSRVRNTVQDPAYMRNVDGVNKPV
Delta-type opioid receptor (Mus musculus), sequence (P32300 whole entry): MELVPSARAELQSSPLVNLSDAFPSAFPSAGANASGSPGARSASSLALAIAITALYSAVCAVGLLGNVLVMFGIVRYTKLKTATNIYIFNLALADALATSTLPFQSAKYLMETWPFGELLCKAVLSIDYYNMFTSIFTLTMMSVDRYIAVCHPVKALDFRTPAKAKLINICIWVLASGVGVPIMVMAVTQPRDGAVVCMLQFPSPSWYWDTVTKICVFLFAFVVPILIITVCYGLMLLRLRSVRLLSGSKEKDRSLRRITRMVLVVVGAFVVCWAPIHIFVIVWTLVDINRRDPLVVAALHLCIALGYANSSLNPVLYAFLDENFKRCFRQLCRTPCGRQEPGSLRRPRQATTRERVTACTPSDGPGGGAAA

SMILES	Ki (Mu-type opioid receptor) [nM]	Ki [1] [nM]	Ki [2] [nM]	Selectivity [3]	Ke [4] [nM]	Ke [5] [nM]	Ke [6] [nM]	Fana [7]	Selectivity [8]
N#CN=C(N)Nc1ccc2[nH]c3c(c2c1)C[C@@]1(O)C2Cc4ccc(O)c5c4[C@@]1(CCN2CC1CC1)[C@H]3O5	4.04	0.27	2.48	–	–	–	–	–	–
N#CN/C(N)=N/c1ccc2[nH]c3c(c2c1)C[C@@]1(O)C2Cc4ccc(O)c5c4[C@@]1(CCN2CC1CC1)[C@H]3O5	–	–	–	5	3.13	9.08	16.1	2.25	3
Oc1ccc2c3c1O[C@H]1c4[nH]c5c(c4C[C@@]4(O)[C@@H](C2)N(CC2CC2)CC[C@]314)C[C@@]1(O)[C@H]2Cc3ccc(O)c4c3[C@@]1(CCN2CC1CC1)[C@H]5O4	–	–	–	–	–	–	–	1	–
N=C(N)Nc1ccc2[nH]c3c(c2c1)C[C@@]1(O)[C@H]2Cc4ccc(O)c5c4[C@@]1(CCN2CC1CC1)[C@H]3O5 [GUANIDINONALTRINDOLE]	9.23	0.09	12.9	208	–	–	–	0.75	799
